Among the data in ChEMBL document CHEMBL1914427, “Design, synthesis and biological evaluation of benzo[1.3.2]dithiazolium ylide 1,1-dioxide derivatives as potential dual cyclooxygenase-2/5-lipoxygenase inhibitors” (Bioorg Med Chem, 2011) are inhibition, IC50 and inhibition in vivo values, retold here.

Active and inactive are the calls of the source. No cut-off for these calls is given here.

Assay [1] has as its target T1, Polyunsaturated fatty acid 5-lipoxygenase (Homo sapiens) (UniProt P09917).
T1 sequence (whole entry): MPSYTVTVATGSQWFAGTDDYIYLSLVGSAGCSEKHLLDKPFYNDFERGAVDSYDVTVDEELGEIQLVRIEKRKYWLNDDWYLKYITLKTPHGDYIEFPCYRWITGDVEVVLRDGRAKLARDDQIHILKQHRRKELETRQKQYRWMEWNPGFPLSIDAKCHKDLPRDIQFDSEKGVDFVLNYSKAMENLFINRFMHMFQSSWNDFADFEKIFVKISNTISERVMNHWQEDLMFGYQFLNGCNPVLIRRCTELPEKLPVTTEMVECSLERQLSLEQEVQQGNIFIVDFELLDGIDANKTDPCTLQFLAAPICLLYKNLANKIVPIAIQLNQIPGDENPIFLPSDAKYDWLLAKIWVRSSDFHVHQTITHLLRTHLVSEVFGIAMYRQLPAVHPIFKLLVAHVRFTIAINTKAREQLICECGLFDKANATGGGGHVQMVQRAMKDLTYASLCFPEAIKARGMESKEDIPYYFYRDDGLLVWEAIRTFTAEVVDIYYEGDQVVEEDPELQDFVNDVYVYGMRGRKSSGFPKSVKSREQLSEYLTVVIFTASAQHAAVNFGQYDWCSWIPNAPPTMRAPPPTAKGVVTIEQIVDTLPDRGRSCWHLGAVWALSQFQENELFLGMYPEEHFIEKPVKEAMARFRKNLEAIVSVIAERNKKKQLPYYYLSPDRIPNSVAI
Kind of assay: Inhibition of […] human 5-LOX in human PBML assessed as inhibition of A23187-induced LTB4 production at 10 uM preincubated for 15 mins measured after 15 mins by enzyme immunoassay. Put shortly: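 Human PBML (5 × 10⁶ cells/mL) in HBSS pH 7.4 preincubated with compound 15 min at 37 °C. Calcium ionophore A23187 (30) then added, 15 min at 37 °C, and reaction stopped with 1 N HCl.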

Assay [2] has as its target T2, Prostaglandin G/H synthase 2 (Homo sapiens) (UniProt P35354).
T2 sequence (whole entry): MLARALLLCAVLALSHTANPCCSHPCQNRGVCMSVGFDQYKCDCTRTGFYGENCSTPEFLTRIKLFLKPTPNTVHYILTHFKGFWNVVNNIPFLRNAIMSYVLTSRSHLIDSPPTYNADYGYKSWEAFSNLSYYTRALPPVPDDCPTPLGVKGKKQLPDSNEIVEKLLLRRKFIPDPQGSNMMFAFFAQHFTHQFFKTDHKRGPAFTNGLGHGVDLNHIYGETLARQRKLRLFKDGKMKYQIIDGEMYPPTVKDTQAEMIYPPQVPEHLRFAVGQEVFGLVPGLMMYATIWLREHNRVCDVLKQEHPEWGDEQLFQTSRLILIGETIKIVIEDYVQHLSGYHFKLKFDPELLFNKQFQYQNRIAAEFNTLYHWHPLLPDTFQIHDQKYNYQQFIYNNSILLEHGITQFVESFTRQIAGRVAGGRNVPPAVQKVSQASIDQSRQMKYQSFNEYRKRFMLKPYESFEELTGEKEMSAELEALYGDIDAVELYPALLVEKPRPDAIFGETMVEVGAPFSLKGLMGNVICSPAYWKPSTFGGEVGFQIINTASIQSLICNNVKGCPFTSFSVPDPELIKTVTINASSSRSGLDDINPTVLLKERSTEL
Put plainly: Inhibition of human recombinant COX2 expressed in Sf21 cells assessed as conversion of arachidonic acid to PGE2 at 10 uM preincubated for 15 mins measured after 5 mins by enzyme immunoassay. The method, boiled down: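 Human recombinant COX-2 (Sf21-expressed, 0.11 U) preincubated with compound 15 min at 37 °C in Tris–HCl pH 7.7 containing 1 mM glutathione, phenol and hematin. Reaction started with 0.3 arachidonic acid. Run by a contract lab.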

Assay [3] concerns the target T3, Polyunsaturated fatty acid 5-lipoxygenase (Homo sapiens, UniProt P09917).
T3 sequence (P09917 whole entry): T1 sequence (whole entry)
Kind of assay: Inhibition of […] human PBML assessed as inhibition of A23187-induced LTB4 production preincubated for 15 mins measured after 15 mins by enzyme immunoassay.

The target of assay [4] is T4, Prostaglandin G/H synthase 2 (Homo sapiens, UniProt P35354).
T4 sequence (P35354 whole entry): T2 sequence (whole entry)
Put plainly: Inhibition of human recombinant COX2 expressed in Sf21 cells assessed as conversion of arachidonic acid to PGE2 preincubated for 15 mins measured after 5 mins by enzyme immunoassay.

For assay [5], the system named is Rattus norvegicus. Kind of assay: Antiinflammatory activity in Wistar rat assessed as inhibition of carrageenan-induced paw edema at 10 mg/kg, ip administered 30 mins before carrageenan challenge measured after 3 hrs relative to vehicle treated control. In kind it is functional. The following applies: route intraperitoneal. Put shortly:
(§1)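 Male Wistar rats, held at 20–24 °C and 50–80% humidity on 12 h light/dark for at least three days, with chow and water unless fasted. Test article given IP at 10, 30 or 100 mg/kg in 1% Tween 80/0.9% NaCl, dosing volume 5 mL/kg, 30 min before intraplantar carrageenan (0.1 mL of 1% suspension) into the right hind paw. Edema read by plethysmometer at 3 h; inhibition taken relative to vehicle group.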

The subject of assay [6] is Rattus norvegicus. Put plainly: Antiinflammatory activity in ip dosed Wistar rat assessed as inhibition of carrageenan-induced paw edema administered 30 mins before carrageenan challenge measured after 3 hrs. The class given is functional, organism-based. Put shortly:
as §1

Assay [7] deals with Rattus norvegicus. Put plainly: Antiinflammatory activity in Wistar rat assessed as inhibition of carrageenan-induced paw edema at 30 mg/kg, ip administered 30 mins before carrageenan challenge measured after 3 hrs relative to vehicle treated control. In kind it is functional. As to conditions: route intraperitoneal. The method, boiled down: as §1
Assay [8] concerns Rattus norvegicus. Kind of assay: Antiinflammatory activity in Wistar rat assessed as inhibition of carrageenan-induced paw edema at 100 mg/kg, ip administered 30 mins before carrageenan challenge measured after 3 hrs relative to vehicle treated control. In kind it is functional. As to conditions: route intraperitoneal. The method, boiled down: as §1

Take `NS(=O)(=O)c1ccc2c(c1)S(c1ccc(Br)cc1)=NS2(=O)=O` (configuration not stated): the inhibition in assay [1] came out at 14%.
Consider `CCc1ccc(S2=NS(=O)(=O)c3cc(S(C)(=O)=O)ccc32)cc1` (configuration not stated), for which the values for the inhibition in assay [1] and in assay [2] were 35% and 43%, respectively.
The like results for `CC(C)(C)c1ccc(S2=NS(=O)(=O)c3cc(S(N)(=O)=O)ccc32)cc1` (configuration not stated) were, in that order, 23% and 21%.
The matching figures for `O=C(O)c1ccc2c(c1)S(=O)(=O)N=S2c1ccc(Br)cc1` (configuration not stated): 2% and 7%.
With `O=S1(=O)N=S(c2ccccc2)c2ccccc21` (configuration not stated), the inhibition is 14% in assay [1] and 0% in assay [2].
The like results for `NS(=O)(=O)c1ccc2c(c1)S(c1ccc(Cl)c(Cl)c1)=NS2(=O)=O` (configuration not stated) were, in that order, “inactive” and 14%.
The like results for `Cc1ccc(C2=NS(=O)(=O)c3ccccc32)cc1` were, in that order, 9% and 16%.
With `CCc1ccc(S2=NS(=O)(=O)c3cc([N+](=O)[O-])ccc32)cc1` (configuration not stated), the IC50 in assay [3] was determined as 180 nM; in assay [4], 1700 nM.
The like results for `CS(=O)(=O)c1ccc2c(c1)S(=O)(=O)N=S2c1ccc(Br)cc1` (configuration not stated) were, in that order, 13500 nM and 1800 nM.
For the compound `O=[N+]([O-])c1ccc2c(c1)S(=O)(=O)N=S2c1ccncc1` (configuration not stated), the inhibition in assay [1] is 17%; in assay [2], 15%.
The matching figures for `O=S1(=O)N=C(c2ccc(Br)cc2)c2ccccc21`: 11% and 0%.
The like results for `NS(=O)(=O)c1ccc2c(c1)S(c1ccc(Cl)cc1Cl)=NS2(=O)=O` (configuration not stated) were, in that order, “inactive” and 9%.
On to `COC(=O)c1ccc2c(c1)S(=O)(=O)N=S2c1ccc(Br)cc1` (configuration not stated), for which, in assay [3], the IC50 worked out at 4100 nM. Besides, the inhibition in assay [2] amounted to 33%.
For `CC(C)(C)c1ccc(S2=NS(=O)(=O)c3cc([N+](=O)[O-])ccc32)cc1` (configuration not stated), in the assay on Rattus norvegicus [5], the inhibition in vivo at 10 mg/kg amounted to 14%. Besides, the figures for the IC50 in assay [3] and in assay [4] were 300 nM and 270 nM, respectively. For the same compound, the inhibition entry in the assay on Rattus norvegicus [6] is “Dose-dependent effect”. Further, in the assay with Rattus norvegicus [7], the inhibition in vivo at 30 mg/kg stood at 27%. Besides, the inhibition in vivo at 100 mg/kg in the assay with Rattus norvegicus [8] came to 65%.
As for `COc1ccc(S2=NS(=O)(=O)c3cc([N+](=O)[O-])ccc32)cc1` (configuration not stated), the IC50 stood at 350 nM in assay [3] and 880 nM in assay [4].
Consider `COc1ccc(S2=NS(=O)(=O)c3ccc(S(N)(=O)=O)cc32)cc1` (configuration not stated), for which the inhibition in assay [1] was found to be 21%. In assay [2], the inhibition result is “inactive”.
The matching figures for `CCc1ccc(C2=NS(=O)(=O)c3cc(S(N)(=O)=O)ccc32)cc1`: 8% and 0%.
The matching figures for `Cc1ccc(S2=NS(=O)(=O)c3ccc(S(N)(=O)=O)cc32)c(C)c1` (configuration not stated): “inactive” and “inactive”.
`COc1ccc(S2=NS(=O)(=O)c3ccc(S(N)(=O)=O)cc32)cc1OC` (configuration not stated): in assay [1], the inhibition result is “inactive”. Moreover, the inhibition in assay [2] was determined as 6%.
`CC(C)(C)c1ccc(S2=NS(=O)(=O)c3ccc(S(N)(=O)=O)cc32)cc1` (configuration not stated): the inhibition in assay [1] amounted to 25%. Also, in assay [2], the inhibition result was “inactive”.
Turning to `O=[N+]([O-])c1ccc2c(c1)S(=O)(=O)N=S2c1ccc(-c2ccccc2)cc1` (configuration not stated), the IC50 in assay [3] was found to be 150 nM; in assay [4], 500 nM.
Regarding `CCc1ccc(S2=NS(=O)(=O)c3ccc(S(N)(=O)=O)cc32)cc1` (configuration not stated), in assay [1], the inhibition was determined as 7%. Besides, the inhibition result in assay [2] was “inactive”.
As for `NC(=O)c1ccc2c(c1)S(=O)(=O)N=S2c1ccc(Br)cc1` (configuration not stated), the inhibition came to 15% in assay [1] and 0% in assay [2].
The matching figures for `COC1(c2cc(F)cc(OCCS3=NS(=O)(=O)c4cc([N+](=O)[O-])ccc43)c2)CCOCC1` (configuration not stated): 25% and 25%.
The like results for `NS(=O)(=O)c1ccc2c(c1)S(c1ccc(F)cc1F)=NS2(=O)=O` (configuration not stated) were, in that order, “inactive” and “inactive”.
The like results for `NS(=O)(=O)c1ccc2c(c1)S(c1cccc(Br)c1)=NS2(=O)=O` (configuration not stated) were, in that order, 28% and 7%.
For the compound `NS(=O)(=O)c1ccc2c(c1)S(=O)(=O)N=S2c1ccc(-c2ccccc2)cc1` (configuration not stated), in assay [3], the half-maximal inhibitory concentration (IC50) was 3450 nM. Further, the inhibition in assay [2] is 31%.
`O=[N+]([O-])c1ccc2c(c1)S(=O)(=O)N=S2c1ccc(C(F)(F)F)cc1` (configuration not stated): the values for the half-inhibitory concentration (IC50) in assay [3] and in assay [4] were 3090 nM and 2990 nM, respectively.
With `COc1ccc(S2=NS(=O)(=O)c3cc([N+](=O)[O-])ccc32)cc1OC` (configuration not stated), in assay [3], the IC50 is 680 nM. Besides, the inhibition in assay [2] was 15%.
As for `O=S1(=O)N=S(c2ccc(Br)cc2)c2ccccc21` (configuration not stated), the inhibition turned out to be 33% in assay [1] and 2% in assay [2].
Take `CC(C)c1ccc(S2=NS(=O)(=O)c3cc([N+](=O)[O-])ccc32)cc1` (configuration not stated): the figures for the IC50 in assay [3] and in assay [4] were 360 nM and 730 nM, respectively.
Turning to `NS(=O)(=O)c1ccc2c(c1)S(c1ccc(Cl)cc1)=NS2(=O)=O` (configuration not stated), the inhibition in assay [1] was determined as 19%. In addition, the inhibition result in assay [2] was “inactive”.
Take `Cc1ccc(S2=NS(=O)(=O)c3ccc(S(N)(=O)=O)cc32)cc1C` (configuration not stated): in assay [1], the inhibition entry is “inactive”. In addition, in assay [2], the inhibition came to 15%.
On to `NS(=O)(=O)c1cc2c(cc1Cl)S(c1ccc(Br)cc1)=NS2(=O)=O` (configuration not stated), for which the IC50 stood at 25800 nM in assay [3] and 2300 nM in assay [4].
Take `COc1cc(OC)cc(OCCS2=NS(=O)(=O)c3cc([N+](=O)[O-])ccc32)c1` (configuration not stated): the IC50 in assay [3] came out at 3700 nM. Moreover, in assay [2], the inhibition was found to be 35%.
As for `CC(C)c1ccc(S2=NS(=O)(=O)c3ccc(S(N)(=O)=O)cc32)cc1` (configuration not stated), the inhibition in assay [1] was 19%; in assay [2] it was 10%.
The like results for `NS(=O)(=O)c1ccc2c(c1)S(c1ccc(C(F)(F)F)cc1)=NS2(=O)=O` (configuration not stated) were, in that order, 37% and “inactive”.
The like results for `NS(=O)(=O)c1ccc2c(c1)S(c1ccc(F)cc1)=NS2(=O)=O` (configuration not stated) were, in that order, 9% and 2%.
For `Cc1ccc2c(c1)S(=O)(=O)N=S2c1ccc(Br)cc1` (configuration not stated), the IC50 in assay [3] was 6050 nM. In assay [2], the inhibition was 14%.
As to `Cc1ccc(S2=NS(=O)(=O)c3ccc(S(N)(=O)=O)cc32)cc1` (configuration not stated), the inhibition in assay [1] was 9%; in assay [2] it was 2%.
The matching figures for `CC(C)c1ccc(S2=NS(=O)(=O)c3cc(S(N)(=O)=O)ccc32)cc1` (configuration not stated): 42% and 44%.
As for `NS(=O)(=O)c1ccc2c(c1)S(=O)(=O)N=S2c1ccc(Br)cc1` (configuration not stated), the IC50 in assay [3] worked out at 91100 nM. In addition, the inhibition in assay [2] amounted to 0%.
